Results taken from paper PMC7717620 (Nucleosides, nucleotides & nucleic acids, 2019).
“Also recorded” adds a separate entry of the source.

Experiments:
[1] = system: human cardiomyocytes; assay: recording of human cardiomyocyte beating patterns; type: cell-based; settings: for change in beating rate or rhythm of cardiomyocytes (observation): up to 48 h
[2] = system: human cardiomyocytes; assay: cellular accumulation and metabolism in human cardiomyocytes; type: in vitro ADME; settings: 10 μM
[3] = system: primary dog hepatocytes; assay: intracellular metabolism in primary dog hepatocytes; type: in vitro ADME; settings: 50 μM, 4 h
[4] = system: primary rat hepatocytes; assay: intracellular metabolism in primary rat hepatocytes; type: in vitro ADME; settings: 50 μM, 4 h
[5] = system: primary mouse hepatocytes; assay: intracellular metabolism in primary mouse hepatocytes; type: in vitro ADME; settings: 50 μM, 4 h
[6] = system: primary human hepatocytes; assay: intracellular metabolism in primary human hepatocytes; type: in vitro ADME; settings: 50 μM, 4 h
[7] = system: HepG2 cells; assay: intracellular metabolism in HepG2 cells; type: in vitro ADME, human; settings: HepG2, 50 μM, 4 h
[8] = system: Huh-7 cells; assay: intracellular metabolism in Huh-7 cells; type: in vitro ADME, human; settings: Huh-7, 50 μM, 4 h
[9] = system: HCV genotype 1 b RNA replication; assay: subgenomic HCV replicon system, inhibition of HCV RNA replication in Huh-7 cells; type: cell-based, hepatitis C virus; settings: HCV genotype 1 b subgenomic replicon
Procedure, shortened: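 HCV genotype 1b subgenomic replicon in Huh-7 cells. HCV RNA and cellular ribosomal RNA were extracted and amplified, so replication and cytotoxicity were read in the same cells.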

[10] = system: primary monkey hepatocytes; assay: intracellular metabolism in primary monkey hepatocytes; type: in vitro ADME; settings: 50 μM, 4 h
[11] = system: patients; settings: of the 34 patients treated, phase IIb; cited from earlier work
[12] = system: monkey heart and kidney; settings: three weeks post a three-week dosing (week 6); cited from earlier work
[13] = all three concentrations (2, 10 and 50 μM)

CC(C)(CO)C(=O)SCCOP(=O)(NCc1ccccc1)OC[C@H]1O[C@@H](n2cnc3c(=O)[nH]c(N)nc32)[C@](C)(O)[C@@H]1O (mixture of isomers) [IDX-184, S-(2-(((((2R,3R,4R,5R)-5-(2-Amino-6-oxo-1,6-dihydro-9H-purin-9-yl)-3,4-dihydroxy-4-methyltetrahydrofuran-2-yl)methoxy)(benzylamino)phosphoryl)oxy)ethyl) 3-hydroxy-2,2-dimethylpropanethioate]
Beating rate of human cardiomyocytes ([1]; 2 μM, 2 h): 32.0 ± 0 beats/minute | Beating rate of human cardiomyocytes ([1]; 2 μM, 4 h): 31.5 ± 0.7 beats/minute | Beating rate of human cardiomyocytes ([1]; 2 μM, 8 h): 37.0 ± 1.4 beats/minute | Beating rate of human cardiomyocytes ([1]; 2 μM, 12 h): 36.0 ± 1.4 beats/minute | Beating rate of human cardiomyocytes ([1]; 2 μM, 24 h): 32.5 ± 0.7 beats/minute | Beating rate of human cardiomyocytes ([1]; 2 μM, 48 h): 24.0 ± 1.4 beats/minute | Beating rate of human cardiomyocytes ([1]; 10 μM, 2 h): 30.0 ± 1.4 beats/minute | Beating rate of human cardiomyocytes ([1]; 10 μM, 4 h): 30.0 ± 0 beats/minute | Beating rate of human cardiomyocytes ([1]; 10 μM, 8 h): 34.0 ± 0 beats/minute | Beating rate of human cardiomyocytes ([1]; 10 μM, 12 h): 34.0 ± 1.4 beats/minute | Beating rate of human cardiomyocytes ([1]; 10 μM, 24 h): 31.0 ± 1.4 beats/minute | Beating rate of human cardiomyocytes ([1]; 10 μM, 48 h): 25.0 ± 1.4 beats/minute | Beating rate of human cardiomyocytes ([1]; 50 μM, 2 h): 33.0 ± 0 beats/minute | Beating rate of human cardiomyocytes ([1]; 50 μM, 4 h): 31.5 ± 0.7 beats/minute | Beating rate of human cardiomyocytes ([1]; 50 μM, 8 h): 34.5 ± 0.7 beats/minute | Beating rate of human cardiomyocytes ([1]; 50 μM, 12 h): 34.5 ± 0.7 beats/minute | Beating rate of human cardiomyocytes ([1]; 50 μM, 24 h): 34.5 ± 4.9 beats/minute | Beating rate of human cardiomyocytes ([1]; 50 μM, 48 h): 27.5 ± 0.7 beats/minute | change in beating rate or rhythm of cardiomyocytes (observation) [1, 13]: no obvious beating rate change; also recorded: no apparent change in beating; also recorded: no apparent changes to beat rate or rhythm | Intracellular concentration in human cardiomyocytes: Prodrugs ([2]; 4 h): 21 ± 1 pmol/10^6 cells | Intracellular concentration in human cardiomyocytes: Prodrugs ([2]; 8 h): 9.8 ± 1.4 pmol/10^6 cells | intact prodrug level, times lower than BMS-986094 ([2]; human cardiomyocytes, 8 h): 83 times | Intracellular concentration: Prodrugs [3]: 110 ± 2 pmol/10^6 cells | Intracellular concentration: Prodrugs [4]: 1,100 ± 471 pmol/10^6 cells | Intracellular concentration: Prodrugs [5]: 220 ± 3 pmol/10^6 cells | Intracellular concentration: Prodrugs [6]: 160 ± 18 pmol/10^6 cells | Intracellular concentration: Prodrugs [7]: 21 ± 1 pmol/10^6 cells | Intracellular concentration: Prodrugs [8]: 11 ± 1 pmol/10^6 cells | Replicon Huh-7 EC50 [9]: sub-micromolar | Intracellular concentration: Prodrugs [10]: 75 ± 3 pmol/10^6 cells

COc1nc(N)nc2c1ncn2[C@@H]1O[C@H](COP(=O)(N[C@@H](C)C(=O)OCC(C)(C)C)Oc2cccc3ccccc23)[C@@H](O)[C@@]1(C)O (stereo partly drawn) [BMS-986094, Neopentyl ((((2R,3R,4R,5R)-5-(2-amino-6-methoxy-9H-purin-9-yl)-3,4-dihydroxy-4-methyltetrahydrofuran-2-yl)methoxy)(naphthalen-1-yloxy)phosphoryl)-L-alaninate]
Beating rate of human cardiomyocytes ([1]; 2 μM, 2 h): 31.0 ± 0 beats/minute | Beating rate of human cardiomyocytes ([1]; 2 μM, 4 h): 30.5 ± 0.7 beats/minute | Beating rate of human cardiomyocytes ([1]; 2 μM, 8 h): 34.5 ± 0.7 beats/minute | Beating rate of human cardiomyocytes ([1]; 2 μM, 12 h): 36.0 ± 0 beats/minute | Beating rate of human cardiomyocytes ([1]; 2 μM, 24 h): 32.5 ± 0.7 beats/minute | Beating rate of human cardiomyocytes ([1]; 2 μM, 48 h): 26.5 ± 0.7 beats/minute | change in beating rate or rhythm of cardiomyocytes (observation) ([1]; 2 μM): no clear change in beating rate or rhythm | Beating rate of human cardiomyocytes ([1]; 10 μM, 2 h): 31.0 ± 0 beats/minute | Beating rate of human cardiomyocytes ([1]; 10 μM, 4 h): 31.0 ± 0 beats/minute | Beating rate of human cardiomyocytes ([1]; 10 μM, 8 h): 35.0 ± 0 beats/minute | Beating rate of human cardiomyocytes ([1]; 10 μM, 12 h): 36.0 ± 0 beats/minute | Beating rate of human cardiomyocytes ([1]; 10 μM, 24 h): 34.5 ± 0.7 beats/minute | Beating rate of human cardiomyocytes ([1]; 10 μM, 48 h): 35.5 ± 2.1 beats/minute | change in beating rate or rhythm of cardiomyocytes (observation) ([1]; 10 μM): changes to both beat rate and rhythm were noted; also recorded: higher beating rates were observed starting from 12 h | time until cardiomyocytes stopped beating ([1]; 50 μM): ≤ 2 h | Beating rate of human cardiomyocytes ([1]; 50 μM, 2 h): 0 ± 0 beats/minute | Beating rate of human cardiomyocytes ([1]; 50 μM, 4 h): 0 ± 0 beats/minute | Beating rate of human cardiomyocytes ([1]; 50 μM, 8 h): 0 ± 0 beats/minute | Beating rate of human cardiomyocytes ([1]; 50 μM, 12 h): 32.0 beats/minute | Beating rate of human cardiomyocytes ([1]; 50 μM, 24 h): 34.0 ± 0 beats/minute | Beating rate of human cardiomyocytes ([1]; 50 μM, 48 h): 0 ± 0 beats/minute | rhythm of cardiomyocytes (observation) ([1]; 50 μM, beating resumed briefly at 12 and 24 h): very unstable rhythm | Intracellular concentration in human cardiomyocytes: NTP (triphosphate of N) ([2]; 4 h): BLOQ | Intracellular concentration in human cardiomyocytes: Prodrugs ([2]; 4 h): 800 ± 118 pmol/10^6 cells | Intracellular concentration in human cardiomyocytes: NTP (triphosphate of N) ([2]; 8 h): BLOQ | Intracellular concentration in human cardiomyocytes: Prodrugs ([2]; 8 h): 810 ± 80 pmol/10^6 cells | level of intact prodrug, fold higher than DAPN-PD ([2]; human cardiomyocytes, 4 h): 11 fold | level of intact prodrug, fold higher than IDX-184 ([2]; human cardiomyocytes, 4 h): 37 fold | Intracellular concentration: Prodrugs [3]: 2,200 ± 68 pmol/10^6 cells | deaths [11]: one death | patients with some evidence of cardiac dysfunction [11]: 14 | levels of 2’-C-Me-GTP in the heart and kidney [12]: 2,610–4,280 ng/mL | Intracellular concentration: Prodrugs [4]: 52 pmol/10^6 cells | Intracellular concentration: NTP (triphosphate of N) [5]: undetectable and BLOQ | Intracellular concentration: Prodrugs [5]: 880 ± 135 pmol/10^6 cells | Intracellular concentration: Prodrugs [6]: 4,100 ± 569 pmol/10^6 cells | Intracellular concentration: Prodrugs [7]: 2,400 ± 9 pmol/10^6 cells | parent prodrug level, times the level observed for DAPN-PD [7]: 6 times | parent prodrug level, times the level observed for IDX-184 [7]: 110 times | Intracellular concentration: Prodrugs [8]: 2,900 ± 358 pmol/10^6 cells | parent prodrug level, times the level observed for DAPN-PD [8]: 17 times | parent prodrug level, times the level observed for IDX-184 [8]: 260 times | Intracellular concentration: Prodrugs [10]: 150 ± 19 pmol/10^6 cells

CC(C)OC(=O)[C@H](C)N[P@](=O)(OC[C@H]1O[C@@H](n2ccc(=O)[nH]c2=O)[C@](C)(F)[C@@H]1O)Oc1ccccc1 [Sofosbuvir, sofosbuvir]
Beating rate of human cardiomyocytes ([1]; 2 μM, 2 h): 36.5 ± 2.1 beats/minute | Beating rate of human cardiomyocytes ([1]; 2 μM, 4 h): 35.0 ± 1.4 beats/minute | Beating rate of human cardiomyocytes ([1]; 2 μM, 8 h): 38.5 ± 0.7 beats/minute | Beating rate of human cardiomyocytes ([1]; 2 μM, 12 h): 36.5 ± 0.7 beats/minute | Beating rate of human cardiomyocytes ([1]; 2 μM, 24 h): 33.0 ± 0 beats/minute | Beating rate of human cardiomyocytes ([1]; 2 μM, 48 h): 25.5 ± 0.7 beats/minute | Beating rate of human cardiomyocytes ([1]; 10 μM, 2 h): 34.0 ± 1.4 beats/minute | Beating rate of human cardiomyocytes ([1]; 10 μM, 4 h): 33.0 ± 1.4 beats/minute | Beating rate of human cardiomyocytes ([1]; 10 μM, 8 h): 35.0 ± 1.4 beats/minute | Beating rate of human cardiomyocytes ([1]; 10 μM, 12 h): 33.5 ± 0.7 beats/minute | Beating rate of human cardiomyocytes ([1]; 10 μM, 24 h): 30.0 ± 0 beats/minute | Beating rate of human cardiomyocytes ([1]; 10 μM, 48 h): 23.0 ± 0 beats/minute | Beating rate of human cardiomyocytes ([1]; 50 μM, 2 h): 32.5 ± 0.7 beats/minute | Beating rate of human cardiomyocytes ([1]; 50 μM, 4 h): 32.0 ± 0 beats/minute | Beating rate of human cardiomyocytes ([1]; 50 μM, 8 h): 34.5 ± 0.7 beats/minute | Beating rate of human cardiomyocytes ([1]; 50 μM, 12 h): 33.0 ± 1.4 beats/minute | Beating rate of human cardiomyocytes ([1]; 50 μM, 24 h): 29.5 ± 0.7 beats/minute | Beating rate of human cardiomyocytes ([1]; 50 μM, 48 h): 23.5 ± 0.7 beats/minute | change in beating rate or rhythm of cardiomyocytes (observation) [1, 13]: no apparent change in beating rate or rhythm | Intracellular concentration in human cardiomyocytes: Prodrugs ([2]; 4 h): 56 ± 3 pmol/10^6 cells | Intracellular concentration in human cardiomyocytes: Prodrugs ([2]; 8 h): 42 ± 4 pmol/10^6 cells
